Experimental data: PubChem BioAssay AID493183 (Sanford-Burnham Center for Chemical Genomics, 2011)
Activity calls are given as the source filed them.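 Rule for the calls: active = mean EC50 below 10 µM; inactive = the rest.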

Molecular target: Apelin receptor (Homo sapiens) (UniProt P35414)
Assay: APJ receptor agonists, beta-arrestin recruitment, SAR follow-up, cell-based, CHO-K1 AGTRL-1, PathHunter luminescence, set 4 (AID 493183)
Settings: CHO-K1 AGTRL-1 PathHunter beta-arrestin
Outline: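 Material: CHO-K1 cells with ProLink-tagged AGTRL-1 and β-arrestin–β-gal acceptor fusion; compound dosing: dose series from 2 mM compound stock; incubation: overnight seeding, 90 min compound at 25 °C, 60 min detection; signal: luminescence from β-gal fragment complementation after adding detection reagent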

Chain of Apelin receptor (Homo sapiens) (P35414 whole entry, looked up): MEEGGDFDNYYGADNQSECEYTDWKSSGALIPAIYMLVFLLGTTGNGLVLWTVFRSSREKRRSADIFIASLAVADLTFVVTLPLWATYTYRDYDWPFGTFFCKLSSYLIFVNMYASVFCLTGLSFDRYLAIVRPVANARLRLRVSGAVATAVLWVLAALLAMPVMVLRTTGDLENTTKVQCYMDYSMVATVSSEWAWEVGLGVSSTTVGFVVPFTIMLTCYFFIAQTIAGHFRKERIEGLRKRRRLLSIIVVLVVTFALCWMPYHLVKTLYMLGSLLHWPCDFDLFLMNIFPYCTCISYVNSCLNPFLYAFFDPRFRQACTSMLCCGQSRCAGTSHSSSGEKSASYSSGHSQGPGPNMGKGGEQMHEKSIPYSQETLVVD

Structure (SMILES)	EC50
COC(=O)c1cc(NS(=O)(=O)c2ccccc2)ccc1O	> 79 µM (inactive)
Cc1cc(O)c(C(C)C)cc1NS(=O)(=O)c1ccccc1	> 79 µM (inactive)
O=S(=O)(Nc1cc(Cl)c(O)c(Cl)c1)c1ccccc1	> 79 µM (inactive)
CC1=CC(=O)C(C(C)C)=C/C1=N/OS(=O)(=O)c1cccnc1	6.45 µM
CC1=CC(=O)C(C(C)C)=C/C1=N/OS(=O)(=O)c1ccc(C(C)(C)C)cc1	inactive

Now from value to compound:

EC50	Structure (SMILES)
3.69 µM	CC1=CC(=O)C(C(C)C)=C/C1=N/OS(=O)(=O)c1ccc(C(F)(F)F)cc1
3.82 µM	CC1=CC(=O)C(C(C)C)=C/C1=N/OS(=O)(=O)c1ccc(OC(F)(F)F)cc1
